According to ChEMBL document CHEMBL1140196, “Synthesis and biological activities of some new fluorinated coumarins and 1-aza coumarins” (Eur J Med Chem, 2008):

Experiments:
[1] = Acute toxicity in ip dosed albino mouse after 24 hrs; assay type: organism-based; settings: in vivo
Procedure, shortened: (§1)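 Groups of six albino mice (20–25 g), fasted overnight, dosed once orally or intraperitoneally at 100 to 1000 mg kg^-1 body weight. Observed for 24 h for mortality and signs of acute toxicity (altered motor activity, tremors, convulsion, sedation, lacrimation). LD50 cut-off set at the highest dose tested, 1000 mg kg^-1.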

[2] = Acute toxicity in po dosed albino mouse after 24 hrs; assay type: organism-based; settings: in vivo; procedure, shortened: as §1
[3] = system: Rattus norvegicus; assay: Gastrointestinal toxicity in Wistar rat assessed as ulcerogenic effect at 400 mg/kg, po administered twice at 2 hrs interval after 4 hrs; assay type: organism-based; set-up: dose 400 mg/kg, route oral; settings: in vivo
Procedure, shortened: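 Male Wistar rats fasted 36 h, then given 400 mg/kg orally twice, 2 h apart. Animals killed 4 h later and the stomach examined for lesions; ulcer index recorded.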

[4] = system: Mus musculus; assay: Analgesic activity in albino mouse assessed as inhibition of acetic acid-induced writhing at 10 mg/kg, po; assay type: functional
Procedure, shortened: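 Acetic acid writhing test: 0.6% acetic acid at 0.1 ml/10 g given intraperitoneally to albino mice of both sexes (18–22 g). Compounds given orally at 10 mg/kg as a suspension in 5% carboxymethyl cellulose. Indomethacin 10 mg/kg was the reference under the same conditions.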

[5] = system: Rattus norvegicus; assay: Antiinflammatory activity in Wistar rat assessed as inhibition of formalin-induced paw oedema volume at 100 mg/kg, po administered 30 mins before formalin challenge after 1 hr relative to control; assay type: functional
Procedure, shortened: (§2)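 Oral dosing at 100 mg/kg as a 2% CMC suspension, 30 min before injecting 3.5% formalin into the paw. Groups of six Wistar rats of either sex. Paw volume read by mercury-displacement plethysmograph at 0 h (right after formalin) and at 1, 2, 3, 4 and 5 h. Percent inhibition versus plain 2% CMC controls; SEM reported.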

[6] = system: Rattus norvegicus; assay: Antiinflammatory activity in Wistar rat assessed as inhibition of formalin-induced paw oedema volume at 100 mg/kg, po administered 30 mins before formalin challenge after 2 hrs relative to control; assay type: functional; procedure, shortened: as §2
[7] = system: Rattus norvegicus; assay: Antiinflammatory activity in Wistar rat assessed as inhibition of formalin-induced paw oedema volume at 100 mg/kg, po administered 30 mins before formalin challenge after 3 hrs relative to control; assay type: functional; procedure, shortened: as §2
[8] = system: Rattus norvegicus; assay: Antiinflammatory activity in Wistar rat assessed as inhibition of formalin-induced paw oedema volume at 100 mg/kg, po administered 30 mins before formalin challenge after 4 hrs relative to control; assay type: functional; procedure, shortened: as §2
[9] = system: Rattus norvegicus; assay: Antiinflammatory activity in Wistar rat assessed as inhibition of formalin-induced paw oedema volume at 100 mg/kg, po administered 30 mins before formalin challenge after 5 hrs relative to control; assay type: functional; procedure, shortened: as §2
[10] = system: Escherichia coli; assay: Antibacterial activity against Escherichia coli at 100 ug/mL after 48 hrs by cup-plate method; assay type: functional
[11] = system: Escherichia coli; assay: Antibacterial activity against Escherichia coli at 50 ug/mL after 48 hrs by cup-plate method; assay type: functional
[12] = system: Escherichia coli; assay: Antibacterial activity against Escherichia coli at 25 ug/mL after 48 hrs by cup-plate method; assay type: functional; settings: for zone of inhibition at 25 µg/mL: read-out: IZ
[13] = system: Bacillus; assay: Antibacterial activity against […] at 100 ug/mL after 48 hrs by cup-plate method; assay type: functional
[14] = system: Bacillus; assay: Antibacterial activity against […] at 50 ug/mL after 48 hrs by cup-plate method; assay type: functional
[15] = system: Bacillus; assay: Antibacterial activity against […] at 25 ug/mL after 48 hrs by cup-plate method; assay type: functional; settings: for zone of inhibition at 25 µg/mL: read-out: IZ
[16] = system: Aspergillus niger; assay: Antifungal activity against Aspergillus niger at 100 ug/mL after 48 hrs by cup-plate method; assay type: functional
[17] = system: Aspergillus niger; assay: Antifungal activity against Aspergillus niger at 50 ug/mL after 48 hrs by cup-plate method; assay type: functional
[18] = system: Aspergillus niger; assay: Antifungal activity against Aspergillus niger at 25 ug/mL after 48 hrs by cup-plate method; assay type: functional; settings: for zone of inhibition at 25 µg/mL: read-out: IZ
[19] = system: Macrophomina phaseolina; assay: Antifungal activity against Rhizoctonia bataticola at 100 ug/mL after 48 hrs by cup-plate method; assay type: functional
[20] = system: Macrophomina phaseolina; assay: Antifungal activity against Rhizoctonia bataticola at 50 ug/mL after 48 hrs by cup-plate method; assay type: functional
[21] = system: Macrophomina phaseolina; assay: Antifungal activity against Rhizoctonia bataticola at 25 ug/mL after 48 hrs by cup-plate method; assay type: functional

Row | SMILES | LD50 at 24 h [1] | LD50 at 24 h [2] | UI [3] | inhibition in vivo at 10 mg/kg [4] | inhibition in vivo at 100 mg/kg [5] | inhibition in vivo at 100 mg/kg [6] | inhibition in vivo at 100 mg/kg [7] | inhibition in vivo at 100 mg/kg [8] | inhibition in vivo at 100 mg/kg [9] | inhibition at 100 µg/mL [10] | inhibition at 50 µg/mL [11] | inhibition at 25 µg/mL [12] | zone of inhibition at 25 µg/mL [12] | inhibition at 100 µg/mL [13] | inhibition at 50 µg/mL [14] | inhibition at 25 µg/mL [15] | inhibition at 100 µg/mL [16] | inhibition at 50 µg/mL [17] | inhibition at 25 µg/mL [18] | inhibition at 100 µg/mL [19] | further results
1 | O=c1cc(CNc2ccc(F)cc2)c2ccc3ccccc3c2o1 | > 700 mg/kg | > 1000 mg/kg | 64.93 | 76.4% | 81% | 54% | 53% | 71% | 81% | – | – | – | – | – | – | – | – | – | – | – | –
2 | O=c1cc(COc2ccc(F)cc2)c2ccc3ccccc3c2o1 | > 800 mg/kg | > 1000 mg/kg | 61.8 | 23.2% | 46% | 30% | 45% | 66% | 75% | – | – | – | – | – | – | – | – | – | – | – | –
3 | Cc1ccc2oc(=O)cc(COc3ccc(F)cc3)c2c1 | > 700 mg/kg | > 1000 mg/kg | 57.29 | 72.7% | 40% | 36% | 48% | 64% | 76% | – | – | – | – | – | – | – | – | – | – | – | –
4 | O=c1cc(COc2ccc(F)cc2)c2cc(Cl)ccc2[nH]1 | > 800 mg/kg | > 1000 mg/kg | 71.42 | 26.9% | 39% | 28% | 57% | 71% | 80% | 81% | 62% | 45% | 88 mm | 80% | 51% | 28% | 75% | 44% | 29% | 84% | zone of inhibition at 25 µg/mL [15]: 60 mm; zone of inhibition at 25 µg/mL [18]: 62 mm; inhibition at 50 µg/mL [20]: 68%; inhibition at 25 µg/mL [21]: 50%
5 | O=c1cc(CNc2ccc(F)cc2)c2c(ccc3ccccc32)o1 | > 800 mg/kg | > 1000 mg/kg | 64.93 | 10.5% | 63% | 35% | 53% | 60% | 77% | – | – | – | – | – | – | – | – | – | – | – | –
6 | O=c1cc(COc2ccc(F)cc2)c2cc(Cl)ccc2o1 | > 700 mg/kg | > 1000 mg/kg | 66.66 | 56.2% | 39% | 38% | 58% | 71% | 80% | 94% | 60% | 51% | 92 mm | 97% | 71% | 64% | 89% | 71% | 61% | 89% | inhibition at 50 µg/mL [20]: 74%; inhibition at 25 µg/mL [21]: 65%
7 | O=c1cc(COc2ccc(F)cc2)c2ccc(Cl)cc2[nH]1 | > 800 mg/kg | > 1000 mg/kg | 67.5 | 61.3% | 24% | 24% | 54% | 66% | 78% | 78% | 56% | 34% | 72 mm | 76% | 40% | 22% | 79% | 47% | 34% | 86% | zone of inhibition at 25 µg/mL [15]: 52 mm; zone of inhibition at 25 µg/mL [18]: 68 mm; inhibition at 50 µg/mL [20]: 72%; inhibition at 25 µg/mL [21]: 55%
8 | O=c1cc(CNc2ccc(F)cc2)c2ccc(Cl)cc2[nH]1 | > 700 mg/kg | > 1000 mg/kg | 61.42 | 28.6% | 4% | 4% | 42% | 57% | 77% | 73% | 54% | 32% | 68 mm | 78% | 44% | 27% | 80% | 52% | 41% | 79% | zone of inhibition at 25 µg/mL [15]: 58 mm; zone of inhibition at 25 µg/mL [18]: 78 mm; inhibition at 50 µg/mL [20]: 62%; inhibition at 25 µg/mL [21]: 48%
9 | Cc1cccc2c(CNc3ccc(F)cc3)cc(=O)[nH]c12 | > 700 mg/kg | > 1000 mg/kg | 55.35 | 67% | 23% | 28% | 6% | 73% | 85% | – | – | – | – | – | – | – | – | – | – | – | –
10 | O=c1cc(COc2ccc(F)cc2)c2ccccc2[nH]1 | > 800 mg/kg | > 1000 mg/kg | 60.71 | 15.8% | 35% | 23% | 52% | 63% | 77% | – | – | – | – | – | – | – | – | – | – | – | –
